# Residue numbers refer to the chain shown, from its start.
# Tests used:
# HsNMT1 = molecular target: T1, HsNMT1 (Homo sapiens, UniProt P30419); experiment: NMT enzyme inhibition assay; format: biochemical
# T1 sequence (P30419 109-496 limits assumed): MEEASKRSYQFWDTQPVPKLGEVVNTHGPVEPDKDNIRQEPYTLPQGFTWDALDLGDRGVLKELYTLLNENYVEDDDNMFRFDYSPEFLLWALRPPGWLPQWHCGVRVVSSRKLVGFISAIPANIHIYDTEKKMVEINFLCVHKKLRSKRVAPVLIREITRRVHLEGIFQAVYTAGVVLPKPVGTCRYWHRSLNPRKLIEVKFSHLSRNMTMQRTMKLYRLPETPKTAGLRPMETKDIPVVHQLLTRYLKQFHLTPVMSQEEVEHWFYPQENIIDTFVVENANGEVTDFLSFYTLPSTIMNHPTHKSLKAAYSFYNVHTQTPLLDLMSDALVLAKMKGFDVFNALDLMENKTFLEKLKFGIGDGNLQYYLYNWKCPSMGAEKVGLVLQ
# PfNMT = molecular target: T2, PfNMT (Plasmodium falciparum, UniProt Q9U419); experiment: NMT enzyme inhibition assay; format: biochemical, P. falciparum; conditions: for lower inhibition vs. 4: shorter or longer spacers than the methylene ester; for lower inhibition vs. 4 / activity drop vs. 4: compared with compound 4
# T2 sequence (Q9U419 1-410): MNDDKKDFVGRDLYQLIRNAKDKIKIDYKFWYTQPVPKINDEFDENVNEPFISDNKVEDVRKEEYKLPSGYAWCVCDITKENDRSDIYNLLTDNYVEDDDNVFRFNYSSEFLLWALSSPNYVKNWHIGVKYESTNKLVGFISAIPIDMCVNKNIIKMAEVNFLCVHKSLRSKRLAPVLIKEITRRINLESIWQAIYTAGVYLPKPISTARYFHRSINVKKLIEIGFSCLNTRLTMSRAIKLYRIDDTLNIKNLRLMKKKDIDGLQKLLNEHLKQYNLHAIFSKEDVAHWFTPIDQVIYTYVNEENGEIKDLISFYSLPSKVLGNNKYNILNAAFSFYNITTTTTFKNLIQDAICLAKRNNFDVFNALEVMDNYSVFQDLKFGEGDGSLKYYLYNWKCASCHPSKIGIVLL
# Procedure, shortened: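 Stopped with streptavidin PVT beads in pH 4 stop solution; scintillation counted. No-inhibitor wells set 100%, no-enzyme wells 0%. Test compound 500 μM to 2 nM, in duplicate. IC50 by nonlinear regression, averaged from two independent curves.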
# P. falciparum, 3D7 line = experiment: P. falciparum inhibition assay; format: cell-based; conditions: synchronized P. falciparum trophozoites (3D7 line)
# Procedure, shortened: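 Synchronous late-trophozoite cultures (1% parasitemia, 2% hematocrit) with test compound in 0.5% DMSO, 48 h at 37 °C. Aliquots stained with hydroethidine (1:200 dilution of 10 mg/mL stock in PBS), 20 min at 37 °C; 50,000 cells counted by flow cytometry. Untreated parasites and uninfected RBCs are the controls; % inhibition computed.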
# HsNMT1 Y296A = molecular target: T3, HsNMT1 Y296A (Homo sapiens, UniProt P30419, Y296A); experiment: NMT enzyme inhibition assay; format: biochemical; conditions: HsNMT1 Y296A vs wild type
# T3 sequence (P30419 109-496 Y296A limits assumed): T1 sequence (P30419 109-496 limits assumed) with Y188A
smiles,measurement,setting,value
"CCOC(=O)c1oc2cccc(OCCCNCc3cccnc3)c2c1C [Compound 1, reference compound]",selectivity over human NMT1 (in words),HsNMT1,promising selectivity
same,PfNMT inhibition (in words),PfNMT,moderate inhibition
"CCOC(=O)c1oc2cccc(OC3CCNCC3)c2c1C [Compound 2, Ethyl 3-methyl-4-(piperidin-4-yloxy) benzofuran-2-carboxylate]",selectivity over human NMT1 (in words),HsNMT1,good human selectivity
same,activity improvement over 1,"PfNMT; PfNMT inhibition, compared with compound 1",3 fold
"Cc1c(C(=O)Oc2ccccc2)oc2cccc(OC3CCNCC3)c12 [Compound 3, Phenyl 3-methyl-4-(piperidin-4-yloxy)-1-benzofuran-2-carboxylate]",lower inhibition vs. 4,PfNMT,10- to 100 fold
Cc1c(C(=O)OCc2ccccc2)oc2cccc(OC3CCNCC3)c12 [Compound 4],anti-plasmodial effect in vitro (in words),"P. falciparum, 3D7 line",highest anti-parasitic activity
Cc1c(C(=O)OCCc2ccccc2)oc2cccc(OC3CCNCC3)c12 [Compound 7],lower inhibition vs. 4,PfNMT,10- to 100 fold
Cc1c(C(=O)OCCCc2ccccc2)oc2cccc(OC3CCNCC3)c12 [Compound 8],lower inhibition vs. 4,PfNMT,10- to 100 fold
"Cc1c(C(=O)NC(C)C)oc2cccc(OC3CCNCC3)c12 [Compound 9, N-isopropyl-3-methyl-4-(piperidin-4-yloxy)benzofuran-2-carboxamide]",IC50,PfNMT,> 200 µM
Cc1c(C(=O)NC2CCCCC2)oc2cccc(OC3CCNCC3)c12 [Compound 10],IC50,PfNMT,> 100 µM
"Cc1c(CCc2ccccc2)oc2cccc(OC3CCNCC3)c12 [Compound 18, 4-{[3-Methyl-2-(2-phenylethyl)-1-benzofuran-4-yl]oxy}piperidine]",PfNMT inhibition (in words),PfNMT,does not confer inhibitory activity
"Cc1c(COCc2ccccc2)oc2cccc(OC3CCNCC3)c12 [Compound 21, 4-({2-[(Benzyloxy)methyl]-3-methyl-1-benzofuran-4-yl}oxy)-piperidine]",activity drop vs. 4,PfNMT; PfNMT inhibition,40 fold
Cc1c(C(=O)CCc2ccccc2)oc2cccc(OC3CCNCC3)c12 [Compound 22],activity drop vs. 4,PfNMT; PfNMT inhibition,40 fold
"Cc1c(C(=O)/C=C/c2ccccc2)oc2cccc(OC3CCNCC3)c12 [Compound 23, (2E)-1-[3-Methyl-4-(piperidin-4-yloxy)-1-benzofuran-2-yl]-3-phenylprop-2-en-1-one]",improvement in affinity vs. 22,"PfNMT; PfNMT inhibition, compared with compound 22",3 fold
"O=S(=O)(Cc1ccccc1)c1cc2c(OC3CCNCC3)cccc2o1 [Compound 24, 4-{[2-(Phenylmethane)sulfonyl-1-benzofuran-4-yl]oxy}piperidine]",PfNMT inhibition (in words),PfNMT,dramatic loss of activity
Cc1c(-c2nc(Cc3ccccc3)no2)oc2cccc(OC3CCNCC3)c12 [Compound 25],PfNMT inhibition (in words),PfNMT,promising potency
COc1cccc(COC(=O)c2oc3cccc(OC4CCNCC4)c3c2C)c1 [Compound 26],HsNMT1 inhibition (in words),HsNMT1,weak inhibition
same,increase in affinity on mutation of the human NMT,HsNMT1 Y296A,four- to five-fold
same,PfNMT inhibition (in words),PfNMT,comparable potency to the parent compound 4

# From publication PMC3863768 (Journal of medicinal chemistry, 2012)
